Shown is part of a subset that was picked to be rich in hits.
CHOP inhibitor – blocks CHOP induction under ER stress. inhibition, % at 10 µM. 220,000 compounds, 3.8% hits. CHO-K1 CHOP-promoter luciferase, tunicamycin-induced, 15-18 h;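 active = compounds that reduced the stress-induced luciferase reporter signal by more than about 70% of percent inhibition, limit read from the data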
XBP1 UPR activ – adaptive UPR (XBP1) activation | CHO-XBP1 luciferase reporter, IRE1-XBP1 UPR activation, luminescence; percent of tunicamycin response, DMSO as zero | activation, % at 20 µM | 330,000 compounds, 0.33% hits;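 active = versus positive control, 20 µM dose yields 30% or more activation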
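Signal: luciferase luminescence; Assay system: CHO-XBP1 luciferase reporter cells; Amount: one thousand reporter cells per well; Dosing: 20 µM single concentration, DMSO 1%; Benchmarks: high control tunicamycin 10 µg/mL final, low control DMSO vehicle only; Schedule: 6 h compound exposure at 37 °C, 5% CO2; Evaluation: percent activation relative to tunicamycin reference.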
iPSC survival up – increases survival of single human iPS cells | survival enhancement, % at 20 µM | AID 602274 | 360,000 compounds, 0.044% hits | hiPSC single-cell survival, ATPlite luminescence; 100% = ROCK inhibitor wells, 0% = DMSO; in the data active = survival enhancement above about 18%;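 note: cells exposed to compounds for 16 hours before the ATP read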
Cardio protect – myocardial damage modulation in H9c2 cells | protection from H2O2 cell death, % at 20 µM | 360,000 compounds, 0.63% hits | H9c2 cardiomyocytes, H2O2 injury protection, ATPLite, 2 h;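 active = compounds giving at least 50% protection of heart cells from peroxide-induced death in the single-dose screen, raw or plate-pattern-corrected value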
CHOP UPR activ – activators of apoptotic arm of unfolded protein response (CHOP) | activation, % at 10 µM | CHO-CHOP luciferase reporter, UPR activation, luminescence; percent of tunicamycin response over DMSO baseline | 330,000 compounds, 0.34% hits;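 active = at 10 µM dose, activation of 40% or more, normalized to positive control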
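Evaluation: % reporter activation, DMSO baseline versus tunicamycin full activation; System: CHO-CHOP luciferase reporter cell line; Input: 500 cells/well; Incubation: 6 h compound treatment, 37 °C; Measured by: Steady-Glo luciferase luminescence; Dosing: one dose, 10 µM in 0.5% DMSO; Buffer or medium: F12 medium, 10% FBS; Benchmarks: positive tunicamycin 10 µg/mL, negative DMSO alone.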
Numbers stand for hits.

Results for COc1ccc(/C=C/C(=O)Nc2ccccc2C(=O)O)cc1OC ?
CHOP inhibitor: inactive; XBP1 UPR activ: inactive; iPSC survival up: inactive; Cardio protect: inactive; CHOP UPR activ: inactive

What do the screens show for `Clc1ccc2c(-c3ccccc3)nc(-c3cccs3)nc2c1`?
iPSC survival up: inactive

Results for COCCNC(=O)C1CCCN(C(=O)c2nc3ccccc3s2)CC1 (stereo not given) ?
iPSC survival up: inactive; Cardio protect: inactive

Results for O=S(=O)(c1ccccc1)N1CC2CC(Br)C(Br)CC21 (stereo not given) ?
iPSC survival up: inactive; Cardio protect: inactive

Results for CCN(CC)c1ccc(N=Cc2c(C)[nH]c3ccccc23)cc1 ?
CHOP inhibitor: 97.4; XBP1 UPR activ: inactive; iPSC survival up: inactive; Cardio protect: inactive; CHOP UPR activ: inactive

How did CC(C)CN(C(=O)CCNC(=O)c1ccc(Cl)cc1)C1CCS(=O)(=O)C1 (stereo not given) do in these assays?
XBP1 UPR activ: inactive; iPSC survival up: inactive; Cardio protect: inactive; CHOP UPR activ: inactive

Results for CC(c1ccon1)N(C)C(=O)c1cccc(OC2CCN(S(C)(=O)=O)CC2)c1 (stereo not given) ?
iPSC survival up: inactive; Cardio protect: inactive

What do the screens show for `O=C1NC[C@H](c2ccccc2)OC(=O)[C@@H](Cc2ccc(F)cc2)CC/C=C/C[C@H]1CC(=O)N(CCO)Cc1ccccc1`?
XBP1 UPR activ: inactive; iPSC survival up: inactive; Cardio protect: 86; CHOP UPR activ: inactive

What do the screens show for `Oc1c(Br)cc(Cl)cc1C=Nc1ccccc1Br`?
CHOP inhibitor: inactive; XBP1 UPR activ: inactive; iPSC survival up: inactive; Cardio protect: 72; CHOP UPR activ: inactive

How did CC(=O)c1sc(NC(=O)COc2c(C)cc(Cl)cc2C)nc1C do in these assays?
CHOP inhibitor: 83; XBP1 UPR activ: inactive; CHOP UPR activ: inactive

Results for CN1N=C(c2ccc(Cl)cc2)CC(c2ccc(Cl)cc2)C1=O (stereo not given) ?
CHOP inhibitor: inactive; XBP1 UPR activ: inactive; iPSC survival up: inactive; Cardio protect: inactive; CHOP UPR activ: inactive

Results for COc1ccc([C@@H]2CC(=O)[C@@H]3CN(S(=O)(=O)c4ccc(Cl)cc4)[C@H](c4ccc(C)cc4)C[C@@H]3N2S(=O)(=O)c2ccccc2)cc1 ?
iPSC survival up: inactive; Cardio protect: inactive

How did c1ccc(-n2nc3c(ccc4cnnc43)[nH]2)cc1 do in these assays?
CHOP inhibitor: 86; XBP1 UPR activ: inactive; iPSC survival up: inactive; Cardio protect: inactive; CHOP UPR activ: inactive

How did Cc1ccc(-c2n[nH]c(=O)c3ccccc23)cc1S(=O)(=O)NC(C)(C)C do in these assays?
CHOP inhibitor: inactive; XBP1 UPR activ: inactive; iPSC survival up: inactive; Cardio protect: 64; CHOP UPR activ: inactive

What do the screens show for `C[C@@H](NS(=O)(=O)c1cc(Cl)ccc1F)[C@H](O)c1ccccc1`?
iPSC survival up: inactive; Cardio protect: inactive

What do the screens show for `O=c1cc(O)c2c(=O)n(Cc3ccccc3)c3ccccc3c2o1`?
CHOP inhibitor: inactive; XBP1 UPR activ: inactive; iPSC survival up: inactive; Cardio protect: inactive; CHOP UPR activ: inactive

How did CC(C)Cc1nc2oc3c(NCC4CCCO4)ncnc3c2c2c1CCC2 (stereo not given) do in these assays?
CHOP inhibitor: inactive; XBP1 UPR activ: inactive; iPSC survival up: inactive; Cardio protect: 73.2; CHOP UPR activ: inactive

How did COc1cc(-c2nnc(SCc3cc(=O)oc4cc(O)c(O)cc34)o2)cc(OC)c1OC do in these assays?
CHOP inhibitor: inactive; XBP1 UPR activ: inactive; iPSC survival up: inactive; Cardio protect: 81; CHOP UPR activ: inactive

Results for c1ccc2c(c1)OCC(CNc1ncnc3sccc13)O2 (stereo not given) ?
CHOP inhibitor: 79.2; iPSC survival up: inactive; Cardio protect: inactive

Results for CCCN1CCN(C(=O)CCc2nnc3ccc(N4CCN(c5cccc(OC)c5)CC4)nn23)CC1 ?
XBP1 UPR activ: inactive; iPSC survival up: inactive; Cardio protect: 55; CHOP UPR activ: inactive

How did CCOc1cc(/C=C2\SC(=O)N(CC(=O)Nc3ccccc3F)C2=O)cc([N+](=O)[O-])c1O do in these assays?
CHOP inhibitor: 93; XBP1 UPR activ: inactive; iPSC survival up: inactive; Cardio protect: inactive; CHOP UPR activ: inactive

What do the screens show for `O=S1(=O)C[C@H](N2CCCC2)[C@@H](COCc2ccccc2)N1`?
iPSC survival up: inactive; Cardio protect: inactive

How did COc1cccc(-c2cc3nc(NCc4ccccc4F)n(C)c(=O)c3s2)c1 do in these assays?
iPSC survival up: inactive; Cardio protect: inactive

What do the screens show for `CCOC(=O)COc1ccc2c3c(c(=O)oc2c1)CCCC3`?
XBP1 UPR activ: inactive; iPSC survival up: inactive; Cardio protect: 54.8; CHOP UPR activ: inactive

What do the screens show for `CCOc1cc(-c2nc(-c3ccc(C)nc3OC)no2)cc(OCC)c1OCC`?
CHOP inhibitor: 77; iPSC survival up: inactive; Cardio protect: inactive

Results for O=C(CSc1nnc2ccccn12)NNC(=O)c1ccccc1F ?
XBP1 UPR activ: inactive; iPSC survival up: inactive; Cardio protect: inactive; CHOP UPR activ: inactive

How did Cc1cc(C)n(-c2nc(NCC3CCCO3)c3c4c(sc3n2)COC(C)(C)C4)n1 (stereo not given) do in these assays?
CHOP inhibitor: 95; XBP1 UPR activ: inactive; CHOP UPR activ: inactive

How did Cc1ccccc1NCC(=O)N/N=C/C(Br)=C/c1ccccc1 do in these assays?
CHOP inhibitor: 94; XBP1 UPR activ: inactive; iPSC survival up: inactive; Cardio protect: inactive; CHOP UPR activ: inactive

What do the screens show for `Cc1sc2ncnc(NCCc3ccc(S(N)(=O)=O)cc3)c2c1C`?
CHOP inhibitor: 73; XBP1 UPR activ: inactive; iPSC survival up: inactive; Cardio protect: inactive; CHOP UPR activ: inactive

How did CCc1ccc(OCC(=O)NC(NC(=S)Nc2ccccc2C)C(Cl)(Cl)Cl)cc1 (stereo not given) do in these assays?
CHOP inhibitor: inactive; XBP1 UPR activ: inactive; iPSC survival up: inactive; Cardio protect: inactive; CHOP UPR activ: inactive

Results for Cc1csc(SCC(=O)NC2CCC(C)CC2)n1 (stereo not given) ?
XBP1 UPR activ: inactive; iPSC survival up: inactive; Cardio protect: inactive; CHOP UPR activ: inactive

Results for Cc1ccc(C(C)C)c(OCc2ccc(C(=O)N/N=C/c3ccc(O)cc3O)cc2)c1 ?
CHOP inhibitor: inactive; iPSC survival up: inactive; Cardio protect: 57.1

What do the screens show for `Cc1ccc(S(=O)(=O)NC(=O)C2(C)CCN2C(=O)Cc2cccs2)nc1` (stereo not given)?
iPSC survival up: inactive; Cardio protect: inactive

How did CCOC(=O)c1cc(=O)nc(N)s1 do in these assays?
iPSC survival up: inactive; Cardio protect: inactive

Screening results (PubChem)
